From ChEMBL document CHEMBL1149369, “Isolation, structure elucidation, total synthesis, and evaluation of new natural and synthetic ceramides on human SK-MEL-1 melanoma cells” (J Med Chem, 2006)
Active and inactive are the calls of the source. No cut-off for these calls is given here.

How the values were obtained:
Type in all cases: functional, cell-based
SK-MEL-1 [1] = experiment: Antiproliferative activity against human SK-MEL-1 cells by MTT assay
Summary of the method: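 SK-MEL-1 in RPMI 1640 + 10% heat-inactivated FBS, 37 °C, 5% CO2; resuspended in fresh medium 24 h before treatment. 1 × 10^4 exponentially growing cells exposed 72 h at 37 °C to graded concentrations (10 mM ethanol/dodecane 49:1 stocks; final solvent ≤0.5%, vehicle controls). MTT; OD 570 nm vs control; IC50 by curve fitting; two independent experiments, triplicate determinations.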

SK-MEL-1 [2] = experiment: Apoptotic activity in human SK-MEL-1 cells measured as induction of DNA fragmentation
Summary of the method: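 SK-MEL-1 cells incubated 6 h or 12 h with 10-30 µM ceramides or untreated. 4 × 10^5 cells lysed in 50 mM Tris-HCl pH 8.0, 10 mM EDTA, 0.5% SDS, RNase A (37 °C, 1 h), then proteinase K (50 °C, 2 h). Phenol-chloroform-isoamyl alcohol extraction; 2% agarose gel in TAE at 40 V, 4 h; ethidium bromide staining, UV visualisation of ladders.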

SK-MEL-1 [3] = experiment: Apoptotic activity in human SK-MEL-1 cells measured as induction of poly ADP-ribose polymerase cleavage by Western blot analysis
Summary of the method: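 SK-MEL-1 cells exposed 12 h to 10 µM or 30 µM ceramides; untreated controls. Cells pelleted, washed in ice-cold PBS, lysed; SDS-PAGE and immunoblot with anti-PARP antibody that also detects the 85 kDa cleavage fragment.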

SK-MEL-1 [4] = experiment: Apoptotic activity in human SK-MEL-1 cells measured as procaspase 8 cleavage by Western blot analysis
Summary of the method: (§1)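 Western blot for procaspase-8 and -9 in SK-MEL-1 cells cultured with 10 µM or 30 µM ceramides and harvested at 12 h.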

SK-MEL-1 [5] = experiment: Apoptotic activity in human SK-MEL-1 cells measured as procaspase 9 cleavage by Western blot analysis; summary of the method: as §1

IC50 (SK-MEL-1 [1]) | Compound | Activity (SK-MEL-1 [2]) | Activity (SK-MEL-1 [3]) | Activity (SK-MEL-1 [4]) | Activity (SK-MEL-1 [5])
7.7 µM | CCCCCCCCCCCCCCCCCC[C@@H](OC(C)=O)C(=O)N[C@@H](COC(C)=O)[C@H](OC(C)=O)[C@@H](CCCCCCCCCCCCCCCCCC)OC(C)=O | Dose-dependent effect | Active | Active | Active
3.9 µM | CCCCCCCCCCCCCCCCCC[C@@H](OC(C)=O)[C@@H](OC(C)=O)[C@H](COC(C)=O)NC(=O)[C@@H](OC(C)=O)[C@@H](CCCCCCCCCCCCCCCCC)OC(C)=O | Dose-dependent effect | Active | Active | Active

Continued, molecule first:

Compound | IC50 (SK-MEL-1 [1]) | Activity (SK-MEL-1 [2]) | Activity (SK-MEL-1 [3]) | Activity (SK-MEL-1 [4]) | Activity (SK-MEL-1 [5])
CCCCCCCCCCCCCCCCCC[C@@H](OC(C)=O)[C@@H](OC(C)=O)[C@H](COC(C)=O)NC(=O)[C@H](OC(C)=O)[C@@H](CCCCCCCCCCCCCCCCC)OC(C)=O | 5.6 µM | Dose-dependent effect | Active | Active | Active
CCCCCCCCCCCCCCCCCC[C@@H](OC(C)=O)[C@@H](OC(C)=O)[C@H](COC(C)=O)NC(=O)[C@H](OC(C)=O)[C@H](CCCCCCCCCCCCCCCCC)OC(C)=O | 7.1 µM | Dose-dependent effect | Active | Active | Active
CCCCCCCCCCCCCCCCCC[C@@H](OC(C)=O)[C@@H](OC(C)=O)[C@H](COC(C)=O)NC(=O)[C@@H](OC(C)=O)[C@H](CCCCCCCCCCCCCCCCC)OC(C)=O | 10.2 µM | Dose-dependent effect | Active | Active | Active
